Test results: the M2OR odorant receptor database
Changes are numbered by the printed parent chain.

Tests used:
Conditions in all cases: stereoisomer not certain
OR1D4 (Homo sapiens) = target: T1, OR1D4 (Homo sapiens) (UniProt P47884)
T1 sequence (whole entry): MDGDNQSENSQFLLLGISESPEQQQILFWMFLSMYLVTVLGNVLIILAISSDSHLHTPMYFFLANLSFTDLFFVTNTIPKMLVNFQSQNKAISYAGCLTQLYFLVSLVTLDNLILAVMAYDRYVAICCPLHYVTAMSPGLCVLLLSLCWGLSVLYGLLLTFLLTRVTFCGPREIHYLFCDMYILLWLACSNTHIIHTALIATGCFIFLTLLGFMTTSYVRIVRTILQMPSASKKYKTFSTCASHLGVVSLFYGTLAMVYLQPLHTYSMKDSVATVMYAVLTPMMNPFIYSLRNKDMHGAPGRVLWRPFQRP
In short: (§1)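 Values were gathered from published papers (main text and supplementary material), with extra details requested from the original authors when needed, and checked for typos and inconsistencies. Each receptor–molecule pair is called responsive (active) if the original authors judged the measured signal statistically different from baseline, and non-responsive (inactive) otherwise. Assay methods varied by source, often transient mammalian cell-line luciferase assays. Recorded details include cell line, G-protein, co-transfected protein and tags.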

OR1D5 (Homo sapiens) = target: T2, OR1D5 (Homo sapiens) (UniProt P58170)
T2 sequence (whole entry): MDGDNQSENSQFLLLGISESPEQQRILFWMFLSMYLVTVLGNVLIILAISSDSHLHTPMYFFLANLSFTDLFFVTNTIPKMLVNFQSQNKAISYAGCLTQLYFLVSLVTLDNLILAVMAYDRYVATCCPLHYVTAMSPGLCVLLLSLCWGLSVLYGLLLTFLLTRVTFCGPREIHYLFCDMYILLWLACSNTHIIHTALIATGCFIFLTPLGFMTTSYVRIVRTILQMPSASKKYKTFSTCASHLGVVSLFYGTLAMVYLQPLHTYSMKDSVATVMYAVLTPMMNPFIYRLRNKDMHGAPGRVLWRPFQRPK
In short: as §1

OR1E1 (Homo sapiens) = target: T3, OR1E1 (Homo sapiens) (UniProt P30953)
T3 sequence (whole entry): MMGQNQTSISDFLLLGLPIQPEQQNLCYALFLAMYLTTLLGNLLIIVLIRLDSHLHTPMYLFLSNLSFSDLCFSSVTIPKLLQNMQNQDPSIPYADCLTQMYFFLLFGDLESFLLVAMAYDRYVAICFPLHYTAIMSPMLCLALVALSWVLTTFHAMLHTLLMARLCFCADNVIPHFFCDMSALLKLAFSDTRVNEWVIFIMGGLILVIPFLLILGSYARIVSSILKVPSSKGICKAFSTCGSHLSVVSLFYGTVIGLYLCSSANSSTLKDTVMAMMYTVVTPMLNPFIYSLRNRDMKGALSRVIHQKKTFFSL
In short: as §1

OR1E2 (Homo sapiens) = target: T4, OR1E2 (Homo sapiens) (UniProt P47887)
T4 sequence (whole entry): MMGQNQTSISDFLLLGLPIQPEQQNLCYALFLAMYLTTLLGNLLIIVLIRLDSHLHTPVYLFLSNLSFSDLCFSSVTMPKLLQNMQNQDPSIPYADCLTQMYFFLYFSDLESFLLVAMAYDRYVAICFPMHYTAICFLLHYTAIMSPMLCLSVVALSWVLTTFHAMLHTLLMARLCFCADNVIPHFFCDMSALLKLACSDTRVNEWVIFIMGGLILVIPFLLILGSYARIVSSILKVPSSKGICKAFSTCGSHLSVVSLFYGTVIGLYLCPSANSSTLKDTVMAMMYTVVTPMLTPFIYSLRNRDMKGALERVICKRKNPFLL
In short: as §1

OR1F1 (Homo sapiens) = target: T5, OR1F1 (Homo sapiens) (UniProt O43749)
T5 sequence (whole entry): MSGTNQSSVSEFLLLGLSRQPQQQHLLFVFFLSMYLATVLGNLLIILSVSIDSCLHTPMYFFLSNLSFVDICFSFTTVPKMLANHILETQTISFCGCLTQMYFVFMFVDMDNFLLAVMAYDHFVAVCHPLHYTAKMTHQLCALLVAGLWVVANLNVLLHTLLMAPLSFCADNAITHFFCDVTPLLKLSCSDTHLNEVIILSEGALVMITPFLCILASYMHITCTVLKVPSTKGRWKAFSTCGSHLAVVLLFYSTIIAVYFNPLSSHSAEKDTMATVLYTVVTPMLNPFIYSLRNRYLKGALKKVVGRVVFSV
In short: as §1

OR1F12P (Homo sapiens) = target: T6, OR1F12P (Homo sapiens) (UniProt Q8NHA8)
T6 sequence (whole entry): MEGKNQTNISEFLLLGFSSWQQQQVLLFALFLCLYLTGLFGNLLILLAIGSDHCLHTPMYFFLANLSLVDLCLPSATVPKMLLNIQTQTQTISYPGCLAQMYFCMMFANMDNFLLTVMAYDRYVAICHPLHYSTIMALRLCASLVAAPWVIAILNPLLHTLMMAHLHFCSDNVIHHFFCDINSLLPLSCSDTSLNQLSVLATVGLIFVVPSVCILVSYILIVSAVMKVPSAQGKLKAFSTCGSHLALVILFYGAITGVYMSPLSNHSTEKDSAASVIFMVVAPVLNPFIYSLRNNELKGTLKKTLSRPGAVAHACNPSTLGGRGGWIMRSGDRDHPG
In short: as §1

OR1G1 (Homo sapiens) = target: T7, OR1G1 (Homo sapiens) (UniProt P47890)
T7 sequence (whole entry): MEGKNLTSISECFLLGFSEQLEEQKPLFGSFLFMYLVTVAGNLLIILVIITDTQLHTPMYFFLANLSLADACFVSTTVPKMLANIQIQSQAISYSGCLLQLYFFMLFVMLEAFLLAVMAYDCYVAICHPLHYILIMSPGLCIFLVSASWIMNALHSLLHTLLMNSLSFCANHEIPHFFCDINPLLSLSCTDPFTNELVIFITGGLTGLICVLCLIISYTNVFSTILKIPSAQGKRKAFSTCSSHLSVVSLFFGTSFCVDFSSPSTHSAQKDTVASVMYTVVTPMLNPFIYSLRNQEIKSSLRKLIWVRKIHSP
In short: as §1

OR1I1 (Homo sapiens) = target: T8, OR1I1 (Homo sapiens) (UniProt O60431)
T8 sequence (whole entry): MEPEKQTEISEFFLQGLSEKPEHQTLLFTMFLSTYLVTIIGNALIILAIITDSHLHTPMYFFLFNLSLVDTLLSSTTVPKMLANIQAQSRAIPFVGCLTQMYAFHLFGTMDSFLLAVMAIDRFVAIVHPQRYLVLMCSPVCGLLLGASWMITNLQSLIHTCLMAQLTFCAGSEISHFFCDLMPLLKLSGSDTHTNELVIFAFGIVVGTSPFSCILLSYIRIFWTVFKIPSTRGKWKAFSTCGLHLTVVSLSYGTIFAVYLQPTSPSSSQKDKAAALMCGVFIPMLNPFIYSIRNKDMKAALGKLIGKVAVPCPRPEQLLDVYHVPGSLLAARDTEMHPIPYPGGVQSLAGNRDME
In short: as §1

OR1J1 (Homo sapiens) = target: T9, OR1J1 (Homo sapiens) (UniProt Q8NGS3)
T9 sequence (whole entry): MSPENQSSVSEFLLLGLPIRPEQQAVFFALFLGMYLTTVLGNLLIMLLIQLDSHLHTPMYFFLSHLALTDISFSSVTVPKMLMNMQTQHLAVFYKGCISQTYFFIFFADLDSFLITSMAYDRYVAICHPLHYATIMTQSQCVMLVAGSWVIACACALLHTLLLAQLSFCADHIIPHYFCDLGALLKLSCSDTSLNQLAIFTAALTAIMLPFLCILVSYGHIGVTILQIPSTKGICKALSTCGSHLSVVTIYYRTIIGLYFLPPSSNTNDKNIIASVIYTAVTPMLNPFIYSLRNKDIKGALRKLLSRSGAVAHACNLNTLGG
In short: as §1

OR1J2 (Homo sapiens) = target: T10, OR1J2 (Homo sapiens) (UniProt Q8NGS2)
T10 sequence (whole entry): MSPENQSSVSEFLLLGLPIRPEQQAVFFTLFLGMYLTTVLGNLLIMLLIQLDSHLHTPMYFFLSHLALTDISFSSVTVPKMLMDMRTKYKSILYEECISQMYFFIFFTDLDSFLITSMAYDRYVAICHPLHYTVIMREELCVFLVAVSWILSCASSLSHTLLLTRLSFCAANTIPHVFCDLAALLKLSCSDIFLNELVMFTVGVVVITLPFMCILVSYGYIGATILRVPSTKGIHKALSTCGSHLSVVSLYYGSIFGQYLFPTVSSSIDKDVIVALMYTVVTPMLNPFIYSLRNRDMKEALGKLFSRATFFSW
In short: as §1

OR1J4 (Homo sapiens) = target: T11, OR1J4 (Homo sapiens) (UniProt Q8NGS1)
T11 sequence (whole entry): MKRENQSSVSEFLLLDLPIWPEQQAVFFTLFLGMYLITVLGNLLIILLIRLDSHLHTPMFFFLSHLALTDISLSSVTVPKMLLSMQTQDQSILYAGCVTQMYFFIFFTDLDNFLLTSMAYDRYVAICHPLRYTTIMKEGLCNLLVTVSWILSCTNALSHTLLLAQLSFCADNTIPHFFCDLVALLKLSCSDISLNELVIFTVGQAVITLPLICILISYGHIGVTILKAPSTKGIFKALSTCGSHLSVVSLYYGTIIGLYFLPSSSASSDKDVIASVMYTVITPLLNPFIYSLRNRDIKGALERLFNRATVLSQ
In short: as §1

OR1K1 (Homo sapiens) = target: T12, OR1K1 (Homo sapiens) (UniProt Q8NGR3)
T12 sequence (whole entry): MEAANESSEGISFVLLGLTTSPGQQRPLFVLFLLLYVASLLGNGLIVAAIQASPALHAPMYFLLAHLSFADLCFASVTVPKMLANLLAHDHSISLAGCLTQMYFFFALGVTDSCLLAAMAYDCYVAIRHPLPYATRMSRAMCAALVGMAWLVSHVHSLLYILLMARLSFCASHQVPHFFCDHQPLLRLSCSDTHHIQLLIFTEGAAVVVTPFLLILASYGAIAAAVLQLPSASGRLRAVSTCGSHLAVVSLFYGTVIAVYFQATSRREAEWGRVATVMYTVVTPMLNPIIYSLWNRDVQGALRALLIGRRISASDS
In short: as §1

OR1L1 (Homo sapiens) = target: T13, OR1L1 (Homo sapiens) (UniProt Q8NH94)
T13 sequence (whole entry): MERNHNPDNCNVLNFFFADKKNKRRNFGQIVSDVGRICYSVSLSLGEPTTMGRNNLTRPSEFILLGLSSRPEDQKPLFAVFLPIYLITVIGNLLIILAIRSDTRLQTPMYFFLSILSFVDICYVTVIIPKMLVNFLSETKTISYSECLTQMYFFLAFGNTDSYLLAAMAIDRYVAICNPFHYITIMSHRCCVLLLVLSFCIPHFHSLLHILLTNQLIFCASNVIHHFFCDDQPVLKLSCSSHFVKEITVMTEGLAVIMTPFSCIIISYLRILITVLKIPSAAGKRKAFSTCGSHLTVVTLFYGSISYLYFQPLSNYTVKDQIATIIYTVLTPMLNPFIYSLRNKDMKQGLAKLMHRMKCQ
In short: as §1

OR1F1 = system: T14, OR1F1
T14 sequence (whole entry): T5 sequence (whole entry) with F75S
In short: as §1

OR1E2 = system: T15, OR1E2
T15 sequence (whole entry): T4 sequence (whole entry) with C27R
In short: as §1

OR1L1 = system: T16, OR1L1
T16 sequence (whole entry): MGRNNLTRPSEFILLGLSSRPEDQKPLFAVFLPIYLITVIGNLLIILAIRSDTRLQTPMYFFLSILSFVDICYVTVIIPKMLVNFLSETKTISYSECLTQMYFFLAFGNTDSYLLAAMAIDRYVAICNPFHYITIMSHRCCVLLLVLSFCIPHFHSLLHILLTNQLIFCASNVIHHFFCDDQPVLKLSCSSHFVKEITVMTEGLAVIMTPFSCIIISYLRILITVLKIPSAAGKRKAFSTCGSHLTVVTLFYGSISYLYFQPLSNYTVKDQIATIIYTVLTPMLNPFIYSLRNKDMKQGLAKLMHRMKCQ
In short: as §1

Measured: odorant receptor agonist call

CCCCCC(S)C(C)CO (stereo not given)
not listed: OR1F1 | OR1E2 | OR1L1
inactive: all other assays above

CCCCCCCCC(=O)OC
active: OR1G1 (Homo sapiens)

CCCCCCC(=O)[O-].[H+]
inactive: OR1G1 (Homo sapiens)

O=CN1CCCCC1
inactive: OR1F1

CC(=O)C=CC1=C(C)CCCC1(C)C
inactive: OR1G1 (Homo sapiens)

CCC1OC(=O)C(O)=C1C (stereo not given)
not listed: OR1D4 (Homo sapiens) | OR1L1 (Homo sapiens)
inactive: all other assays above

CCCC(S)CCOC(C)=O (stereo not given)
not listed: OR1D4 (Homo sapiens) | OR1L1 (Homo sapiens)
inactive: all other assays above
